Calls of active or inactive are those of the source. The rule behind the calls is not given here.
Columns and labels:
[1] = system: HeLa; experiment: Viability of human HeLa S3 cells; format: functional; design: concentration or dose not given beside the values
Summary of the method: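 HeLa S3 cells exposed to compound for 7 h, then allowed to recover without compound for 24 h; viability recorded at four concentrations.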

[2] = target: Genome polyprotein (Human poliovirus 1 Mahoney, UniProt P03300); experiment: Binding affinity to poliovirus RNA dependent RNA polymerase; design: species or system Enterovirus C
Genome polyprotein, sequence (P03300 1749-2209 limits assumed): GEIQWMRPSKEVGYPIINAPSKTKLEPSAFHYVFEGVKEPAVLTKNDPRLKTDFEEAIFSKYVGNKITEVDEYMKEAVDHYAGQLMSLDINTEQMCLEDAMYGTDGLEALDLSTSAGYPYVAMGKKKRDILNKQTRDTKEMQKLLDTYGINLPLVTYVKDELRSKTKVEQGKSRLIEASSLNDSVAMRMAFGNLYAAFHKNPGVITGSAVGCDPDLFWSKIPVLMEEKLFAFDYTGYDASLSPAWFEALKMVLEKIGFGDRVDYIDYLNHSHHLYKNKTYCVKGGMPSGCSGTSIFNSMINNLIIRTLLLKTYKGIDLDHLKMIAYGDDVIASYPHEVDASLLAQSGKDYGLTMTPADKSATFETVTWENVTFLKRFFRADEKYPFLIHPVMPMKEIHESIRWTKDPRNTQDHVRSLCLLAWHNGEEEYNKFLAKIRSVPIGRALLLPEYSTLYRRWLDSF
Summary of the method: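 Purified poliovirus RdRP complexed with ³²P end-labeled symmetrical 10-mer RNA primer-template (S/S–G); nucleotide incorporation opposite G followed, products separated by denaturing PAGE; Kd and kpol derived from incorporation kinetics.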

[3] = system: Coxsackievirus B3; experiment: Antiviral activity against coxsackievirus B3 in HeLa S3 cells assessed as reduction in viral titer; format: functional, organism-based
Summary of the method: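 HeLa S3 cells were pretreated with compound for 1 h, then infected with 10⁶ PFU CVB3 (high MOI). After 15 min of virus association, fresh medium containing compound was added and infection continued for 6 h. Cell-associated virus was titered by plaque assay. Cytotoxicity was checked separately after 7 h of treatment plus 24 h of recovery without compound.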

[4] = system: Enterovirus C; experiment: Antiviral activity against poliovirus in HeLa S3 cells assessed as reduction in viral titer; format: functional, organism-based
Summary of the method: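 HeLa S3 cells pretreated with compound 1 h, then infected with 10⁶ PFU poliovirus (high MOI); after 15 min adsorption, fresh medium containing compound added and infection run a further 6 h. Cell-associated virus titered by plaque assay.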

[5] = system: Human alphaherpesvirus 1; experiment: Antiviral activity against herpes simplex virus 1; format: functional, organism-based
[6] = system: Human immunodeficiency virus 1; experiment: Antiviral activity against HIV1; format: functional, organism-based
[7] = system: Human alphaherpesvirus 2; experiment: Antiviral activity against herpes simplex virus 2; format: functional, organism-based

Structure (SMILES) | Activity [1] [%] | Activity [3] | Activity [4] | further results
Nc1nc(=O)n([C@@H]2O[C@H](CO)[C@@H](O)[C@H]2O)cc1O | 36 |  |  | 
Nc1nc(=O)n([C@@H]2O[C@H](CO[P@@](=O)(O)O[P@](=O)(O)OP(=O)(O)O)[C@@H](O)[C@H]2O)cc1[N+](=O)[O-] |  |  |  | Kd [2]: 1080 nM
Nc1nc(=O)n([C@H]2C[C@H](O)[C@@H](CO)O2)cc1O | 82 | inactive | inactive | 
Nc1nc(=O)n([C@H]2C[C@H](O)[C@@H](CO)O2)cc1Br | 93 | inactive | inactive | 
Nc1nc(=O)n([C@H]2C[C@H](O)[C@@H](CO)O2)cc1[N+](=O)[O-] |  |  |  | Activity [5]: Active; Activity [6]: Active; Activity [7]: Active
Nc1nc(=O)n([C@@H]2O[C@H](CO)[C@@H](O)[C@H]2O)cc1Br | 63 |  |  | 
Nc1cn([C@@H]2O[C@H](CO)[C@@H](O)[C@H]2O)c(=O)nc1N | 62 | Active | Active | 
NC(=O)c1ncn([C@@H]2O[C@H](CO)[C@@H](O)[C@H]2O)n1 [RIBAVIRIN] | 70 | Dose-dependent effect | Dose-dependent effect | 
Nc1nc(=O)n([C@@H]2O[C@H](CO)[C@@H](O)[C@H]2O)cc1[N+](=O)[O-] | 80 | Active | Active | 
